Laboratory results from ChEMBL document CHEMBL5136968, “Posttranslational modifications of α-conotoxins: sulfotyrosine and C-terminal amidation stabilise structures and increase acetylcholine receptor binding” (RSC Med Chem, 2021).
Positions of bridges follow the written chain, without caps; N, C: chain ends. Non-standard residues stand in square brackets, D forms with d. Residues, ends and D or L forms follow the SMILES beside them. sY = N[C@@H](Cc1ccc(OS(=O)(=O)O)cc1)C(=O)O

Legend:
[1] = Displacement of [3H]-epibatidine from Aplysia californica Acetylcholine-binding protein measured after 1 hr by liquid scintillation counter
Method in brief: (§1)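 Recombinant AChBP expressed in E. coli (IPTG induction, 16 °C), coated onto wells at 1 ng μL−1. Incubated 1 h at 4 °C with [3H]-epibatidine (1 nM final) and increasing peptide in PBS with 0.05% BSA. Unbound ligand washed off; bound radioactivity counted by liquid scintillation. One-site competition fit gives Ki. Triplicate, three independent experiments; pKi as mean with 95% CI.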

[2] = target: Acetylcholine-binding protein (Lymnaea stagnalis, UniProt P58154); assay: Displacement of [3H]-epibatidine from Lymnaea stagnalis Acetylcholine-binding protein measured after 1 hr by liquid scintillation counter; method in brief: as §1
Chain of Acetylcholine-binding protein (P58154 whole entry): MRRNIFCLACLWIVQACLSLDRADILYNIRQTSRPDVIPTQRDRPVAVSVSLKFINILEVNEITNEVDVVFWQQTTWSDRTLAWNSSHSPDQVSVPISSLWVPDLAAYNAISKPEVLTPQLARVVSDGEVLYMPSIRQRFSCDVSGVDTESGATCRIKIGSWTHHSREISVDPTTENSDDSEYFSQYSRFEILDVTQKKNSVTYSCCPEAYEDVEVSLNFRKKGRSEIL

| SMILES | pKi [1] | Ki [2] [µM] |
| --- | --- | --- |
| CC(C)C[C@@H]1NC(=O)[C@H](CO)NC(=O)[C@@H]2CSSC[C@@H](C(N)=O)NC(=O)[C@H](Cc3ccc(O)cc3)NC(=O)[C@H](CC(=O)O)NC(=O)[C@@H]3CCCN3C(=O)[C@H](CC(N)=O)NC(=O)[C@H](CC(N)=O)NC(=O)[C@H](C)NC(=O)[C@H](C)NC(=O)[C@H](CSSC[C@H](NC(=O)CN)C(=O)N2)NC(=O)[C@@H]2CCCN2C(=O)[C@@H]2CCCN2C1=O (H-GCCSLPPCAANNPDYC-NH2; disulfide 2-8, 3-16) | 8.85 | 9.12 |
| CC(C)C[C@@H]1NC(=O)[C@H](CO)NC(=O)[C@@H]2CSSC[C@@H](C(=O)O)NC(=O)[C@H](Cc3ccc(O)cc3)NC(=O)[C@H](CC(=O)O)NC(=O)[C@@H]3CCCN3C(=O)[C@H](CC(N)=O)NC(=O)[C@H](CC(N)=O)NC(=O)[C@H](C)NC(=O)[C@H](C)NC(=O)[C@H](CSSC[C@H](NC(=O)CN)C(=O)N2)NC(=O)[C@@H]2CCCN2C(=O)[C@@H]2CCCN2C1=O (H-GCCSLPPCAANNPDYC-OH; disulfide 2-8, 3-16) | 7.51 | > 100 |
| CC(C)C[C@@H]1NC(=O)[C@H](CO)NC(=O)[C@@H]2CSSC[C@@H](C(N)=O)NC(=O)[C@H](Cc3ccc(OS(=O)(=O)O)cc3)NC(=O)[C@H](CC(=O)O)NC(=O)[C@@H]3CCCN3C(=O)[C@H](CC(N)=O)NC(=O)[C@H](CC(N)=O)NC(=O)[C@H](C)NC(=O)[C@H](C)NC(=O)[C@H](CSSC[C@H](NC(=O)CN)C(=O)N2)NC(=O)[C@@H]2CCCN2C(=O)[C@@H]2CCCN2C1=O (H-GCCSLPPCAANNPD[sY]C-NH2; disulfide 2-8, 3-16) | 8.92 | 3.8 |
| CC(C)C[C@@H]1NC(=O)[C@H](CO)NC(=O)[C@@H]2CSSC[C@@H](C(=O)O)NC(=O)[C@H](Cc3ccc(OS(=O)(=O)O)cc3)NC(=O)[C@H](CC(=O)O)NC(=O)[C@@H]3CCCN3C(=O)[C@H](CC(N)=O)NC(=O)[C@H](CC(N)=O)NC(=O)[C@H](C)NC(=O)[C@H](C)NC(=O)[C@H](CSSC[C@H](NC(=O)CN)C(=O)N2)NC(=O)[C@@H]2CCCN2C(=O)[C@@H]2CCCN2C1=O (H-GCCSLPPCAANNPD[sY]C-OH; disulfide 2-8, 3-16) | 8.33 | > 100 |
